How the values were obtained:
[1] = biological target: Bromodomain-containing protein 4 (Homo sapiens, UniProt O60885, Y97A); test: Displacement of Alexa Fluor 647 labelled I-BET762 from N-terminal His6-tagged human BRD4 BD2 (1 to 477 residues)/BD1 Y97A mutant expressed in Escherichia coli after 1 hr by TR-FRET assay
[2] = biological target: Bromodomain-containing protein 3 (Homo sapiens, UniProt Q15059, Y73A); test: Displacement of Alexa Fluor 647 labelled I-BET762 from N-terminal His6-tagged human BRD3 BD2 (1 to 435 residues)/BD1 Y73A mutant expressed in Escherichia coli after 1 hr by TR-FRET assay
Sequence of Bromodomain-containing protein 3 (Homo sapiens, UniProt Q15059, Y73A) (Q15059 2-726 Y73A limits assumed): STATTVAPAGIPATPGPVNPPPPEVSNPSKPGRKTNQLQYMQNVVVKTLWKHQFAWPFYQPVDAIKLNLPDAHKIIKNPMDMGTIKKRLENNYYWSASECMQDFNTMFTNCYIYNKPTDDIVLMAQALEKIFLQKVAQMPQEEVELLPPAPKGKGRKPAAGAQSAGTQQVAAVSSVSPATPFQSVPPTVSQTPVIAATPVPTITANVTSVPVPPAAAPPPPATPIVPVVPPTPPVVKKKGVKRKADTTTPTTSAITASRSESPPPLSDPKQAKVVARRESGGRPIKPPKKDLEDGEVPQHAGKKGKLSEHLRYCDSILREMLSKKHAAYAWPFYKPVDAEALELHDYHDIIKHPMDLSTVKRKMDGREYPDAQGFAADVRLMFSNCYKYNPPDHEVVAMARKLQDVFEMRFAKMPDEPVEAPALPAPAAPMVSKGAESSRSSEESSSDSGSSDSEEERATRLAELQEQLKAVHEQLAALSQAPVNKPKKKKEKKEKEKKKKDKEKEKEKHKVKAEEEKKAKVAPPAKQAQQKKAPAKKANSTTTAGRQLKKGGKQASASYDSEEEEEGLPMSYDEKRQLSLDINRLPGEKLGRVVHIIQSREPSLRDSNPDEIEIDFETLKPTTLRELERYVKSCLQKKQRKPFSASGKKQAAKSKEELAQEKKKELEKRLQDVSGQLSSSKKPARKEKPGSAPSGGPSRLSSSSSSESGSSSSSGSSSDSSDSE
How it was run: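 Single-mutant tandem bromodomain constructs (Tyr→Ala in the other domain), N-terminal 6His, expressed in E. coli. Compounds were titrated from 10 mM DMSO stocks. Protein at 10 nM in 50 mM HEPES, 50 mM NaCl, 1 mM CHAPS, pH 7.4 with Alexa Fluor 647–I-BET762 tracer at 50 nM (200 nM for BRDT Y66A). Plates were equilibrated 1 h at rt in the dark, then 1.5 nM Eu-anti-6His was added.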

[3] = biological target: Bromodomain-containing protein 2 (Homo sapiens, UniProt P25440, Y113A); test: Displacement of Alexa Fluor 647 labelled I-BET762 from N-terminal His6-tagged human BRD2 BD2 (1 to 473 residues)/BD1 Y113A mutant expressed in Escherichia coli after 1 hr by TR-FRET assay
Sequence of Bromodomain-containing protein 2 (Homo sapiens, UniProt P25440, Y113A) (P25440 whole entry Y113A, the tested form may be a part): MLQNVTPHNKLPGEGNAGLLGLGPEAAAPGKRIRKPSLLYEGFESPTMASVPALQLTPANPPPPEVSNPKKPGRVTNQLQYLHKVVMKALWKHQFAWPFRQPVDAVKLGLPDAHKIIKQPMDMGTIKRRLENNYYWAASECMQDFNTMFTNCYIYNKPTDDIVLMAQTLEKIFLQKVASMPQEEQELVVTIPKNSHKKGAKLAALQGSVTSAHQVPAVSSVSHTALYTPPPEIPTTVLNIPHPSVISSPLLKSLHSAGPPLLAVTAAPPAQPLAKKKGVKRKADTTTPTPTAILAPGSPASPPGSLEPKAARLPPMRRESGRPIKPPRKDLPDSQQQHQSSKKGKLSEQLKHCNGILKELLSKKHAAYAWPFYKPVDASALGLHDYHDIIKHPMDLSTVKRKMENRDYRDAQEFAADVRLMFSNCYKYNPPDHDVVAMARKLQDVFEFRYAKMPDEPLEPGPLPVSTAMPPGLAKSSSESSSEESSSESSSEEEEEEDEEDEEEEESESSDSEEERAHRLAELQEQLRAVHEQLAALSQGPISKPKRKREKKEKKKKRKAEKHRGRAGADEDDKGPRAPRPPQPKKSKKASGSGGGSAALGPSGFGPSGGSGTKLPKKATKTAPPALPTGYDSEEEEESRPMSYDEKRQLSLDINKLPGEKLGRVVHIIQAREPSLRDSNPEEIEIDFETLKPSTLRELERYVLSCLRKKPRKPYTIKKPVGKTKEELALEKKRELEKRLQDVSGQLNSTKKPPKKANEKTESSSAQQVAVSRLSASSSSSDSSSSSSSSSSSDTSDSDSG

[4] = biological target: Bromodomain testis-specific protein (Homo sapiens, UniProt Q58F21, Y309A); test: Displacement of Alexa Fluor 647 labelled I-BET762 from N-terminal His6-tagged human BRDT BD1 (1 to 397 residues)/BD2 Y309A mutant expressed in Escherichia coli after 1 hr by TR-FRET assay
[5] = biological target: Bromodomain-containing protein 4 (Homo sapiens, UniProt O60885, Y390A); test: Displacement of Alexa Fluor 647 labelled I-BET762 from N-terminal His6-tagged human BRD4 BD1 (1 to 477 residues)/BD2 Y390A mutant expressed in Escherichia coli after 1 hr by TR-FRET assay
[6] = biological target: Bromodomain-containing protein 3 (Homo sapiens, UniProt Q15059, Y348A); test: Displacement of Alexa Fluor 647 labelled I-BET762 from N-terminal His6-tagged human BRD3 BD1 (1 to 435 residues)/BD2 Y348A mutant expressed in Escherichia coli after 1 hr by TR-FRET assay
Sequence of Bromodomain-containing protein 3 (Homo sapiens, UniProt Q15059, Y348A) (Q15059 2-726 Y348A limits assumed): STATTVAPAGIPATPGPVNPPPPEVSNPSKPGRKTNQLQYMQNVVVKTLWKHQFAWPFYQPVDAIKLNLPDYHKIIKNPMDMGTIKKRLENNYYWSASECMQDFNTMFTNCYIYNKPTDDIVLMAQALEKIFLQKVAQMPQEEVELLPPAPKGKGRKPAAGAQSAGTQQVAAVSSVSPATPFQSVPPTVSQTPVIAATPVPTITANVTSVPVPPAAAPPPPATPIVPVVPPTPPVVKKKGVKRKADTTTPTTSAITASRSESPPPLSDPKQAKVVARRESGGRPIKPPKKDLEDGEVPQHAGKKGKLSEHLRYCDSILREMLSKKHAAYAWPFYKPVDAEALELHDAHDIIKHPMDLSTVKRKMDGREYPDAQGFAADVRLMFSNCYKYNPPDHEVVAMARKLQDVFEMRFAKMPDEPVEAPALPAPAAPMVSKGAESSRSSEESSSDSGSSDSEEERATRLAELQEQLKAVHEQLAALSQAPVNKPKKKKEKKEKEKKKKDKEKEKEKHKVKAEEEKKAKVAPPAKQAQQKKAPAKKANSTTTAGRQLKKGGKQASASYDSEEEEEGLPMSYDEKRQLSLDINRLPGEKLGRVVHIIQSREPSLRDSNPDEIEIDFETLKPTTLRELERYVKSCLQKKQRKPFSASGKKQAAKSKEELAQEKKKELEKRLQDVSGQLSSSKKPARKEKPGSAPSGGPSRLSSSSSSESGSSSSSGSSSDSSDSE

[7] = biological target: Bromodomain-containing protein 2 (Homo sapiens, UniProt P25440, Y386A); test: Displacement of Alexa Fluor 647 labelled I-BET762 from N-terminal His6-tagged human BRD2 BD1 (1 to 473 residues)/BD2 Y386A mutant expressed in Escherichia coli after 1 hr by TR-FRET assay
Sequence of Bromodomain-containing protein 2 (Homo sapiens, UniProt P25440, Y386A) (P25440 whole entry Y386A, the tested form may be a part): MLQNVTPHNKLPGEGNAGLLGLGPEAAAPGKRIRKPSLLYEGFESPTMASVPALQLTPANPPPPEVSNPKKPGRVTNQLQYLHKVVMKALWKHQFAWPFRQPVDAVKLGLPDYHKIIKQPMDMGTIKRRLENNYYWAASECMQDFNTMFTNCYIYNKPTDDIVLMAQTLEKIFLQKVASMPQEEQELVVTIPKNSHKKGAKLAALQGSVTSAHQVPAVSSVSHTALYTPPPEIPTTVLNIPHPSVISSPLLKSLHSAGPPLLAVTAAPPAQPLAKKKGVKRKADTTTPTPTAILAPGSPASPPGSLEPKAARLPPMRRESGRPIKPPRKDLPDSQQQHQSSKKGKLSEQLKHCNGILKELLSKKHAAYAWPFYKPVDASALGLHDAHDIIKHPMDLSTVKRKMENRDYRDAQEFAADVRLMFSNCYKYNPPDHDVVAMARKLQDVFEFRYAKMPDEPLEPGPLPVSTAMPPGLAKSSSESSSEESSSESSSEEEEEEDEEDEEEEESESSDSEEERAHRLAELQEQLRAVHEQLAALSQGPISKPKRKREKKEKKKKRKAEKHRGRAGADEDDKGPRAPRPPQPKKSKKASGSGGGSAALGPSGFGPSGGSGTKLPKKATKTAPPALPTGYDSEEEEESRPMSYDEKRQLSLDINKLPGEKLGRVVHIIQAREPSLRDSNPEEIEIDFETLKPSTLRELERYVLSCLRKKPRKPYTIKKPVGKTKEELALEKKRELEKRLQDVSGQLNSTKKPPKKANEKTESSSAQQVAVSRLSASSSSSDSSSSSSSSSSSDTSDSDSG

[8] = biological target: Bromodomain testis-specific protein (Homo sapiens, UniProt Q58F21, Y66A); test: Displacement of Alexa Fluor 647 labelled I-BET762 from N-terminal His6-tagged human BRDT BD2 (1 to 397 residues)/BD1 Y66A mutant expressed in Escherichia coli after 1 hr by TR-FRET assay
Homo sapiens [9] = organism: Homo sapiens; test: Selectivity index, difference between pIC50 for N-terminal His6-tagged human BRD2 BD1 (1 to 473 residues)/ BD2 Y386A mutant expressed in Escherichia coli to pIC50 for N-terminal His6-tagged human BRD2 BD2 (1 to 473 residues)/BD1 Y113A mutant expressed in Escherichia coli
Homo sapiens [10] = organism: Homo sapiens; test: Selectivity index, difference between pIC50 for N-terminal His6-tagged human BRD3 BD1 (1 to 435 residues)/BD2 Y348A mutant expressed in Escherichia coli to pIC50 for N-terminal His6-tagged human BRD3 BD2 (1 to 435 residues)/BD1 Y73A mutant expressed in Escherichia coli
Homo sapiens [11] = organism: Homo sapiens; test: Selectivity index, difference between pIC50 for N-terminal His6-tagged human BRDT BD1 (1 to 397 residues)/ BD2 Y309A mutant expressed in Escherichia coli to pIC50 for N-terminal His6-tagged human BRDT BD2 (1 to 397 residues)/BD1 Y66A mutant expressed in Escherichia coli
[12] = biological target: T1, Bromodomain-containing protein 3 (Homo sapiens, UniProt Q15059); test: Binding affinity to BRD3 BD1 (unknown origin) by isothermal titration calorimetric method
T1 sequence (Q15059 whole entry): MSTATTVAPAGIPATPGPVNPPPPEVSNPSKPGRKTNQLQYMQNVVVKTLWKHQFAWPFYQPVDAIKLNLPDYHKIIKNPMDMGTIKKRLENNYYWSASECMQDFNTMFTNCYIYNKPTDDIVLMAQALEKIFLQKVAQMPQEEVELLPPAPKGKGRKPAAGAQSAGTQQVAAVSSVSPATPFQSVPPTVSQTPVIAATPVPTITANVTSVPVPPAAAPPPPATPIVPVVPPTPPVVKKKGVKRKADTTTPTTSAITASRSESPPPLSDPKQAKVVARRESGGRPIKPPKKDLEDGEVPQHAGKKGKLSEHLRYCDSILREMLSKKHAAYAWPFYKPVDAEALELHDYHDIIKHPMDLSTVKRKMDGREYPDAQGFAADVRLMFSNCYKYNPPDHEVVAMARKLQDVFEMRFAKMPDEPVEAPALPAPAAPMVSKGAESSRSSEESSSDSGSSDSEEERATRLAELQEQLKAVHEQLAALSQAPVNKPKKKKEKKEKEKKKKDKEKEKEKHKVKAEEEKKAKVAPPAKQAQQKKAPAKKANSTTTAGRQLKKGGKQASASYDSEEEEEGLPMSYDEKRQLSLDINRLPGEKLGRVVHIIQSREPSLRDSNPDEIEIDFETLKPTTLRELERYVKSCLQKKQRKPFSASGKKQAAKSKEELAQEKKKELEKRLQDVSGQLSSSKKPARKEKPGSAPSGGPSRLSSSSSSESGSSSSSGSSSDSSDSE

[13] = biological target: T2, Bromodomain-containing protein 2 (Homo sapiens, UniProt P25440); test: Binding affinity to BRD2 BD1 (unknown origin) by isothermal titration calorimetric method
T2 sequence (P25440 whole entry): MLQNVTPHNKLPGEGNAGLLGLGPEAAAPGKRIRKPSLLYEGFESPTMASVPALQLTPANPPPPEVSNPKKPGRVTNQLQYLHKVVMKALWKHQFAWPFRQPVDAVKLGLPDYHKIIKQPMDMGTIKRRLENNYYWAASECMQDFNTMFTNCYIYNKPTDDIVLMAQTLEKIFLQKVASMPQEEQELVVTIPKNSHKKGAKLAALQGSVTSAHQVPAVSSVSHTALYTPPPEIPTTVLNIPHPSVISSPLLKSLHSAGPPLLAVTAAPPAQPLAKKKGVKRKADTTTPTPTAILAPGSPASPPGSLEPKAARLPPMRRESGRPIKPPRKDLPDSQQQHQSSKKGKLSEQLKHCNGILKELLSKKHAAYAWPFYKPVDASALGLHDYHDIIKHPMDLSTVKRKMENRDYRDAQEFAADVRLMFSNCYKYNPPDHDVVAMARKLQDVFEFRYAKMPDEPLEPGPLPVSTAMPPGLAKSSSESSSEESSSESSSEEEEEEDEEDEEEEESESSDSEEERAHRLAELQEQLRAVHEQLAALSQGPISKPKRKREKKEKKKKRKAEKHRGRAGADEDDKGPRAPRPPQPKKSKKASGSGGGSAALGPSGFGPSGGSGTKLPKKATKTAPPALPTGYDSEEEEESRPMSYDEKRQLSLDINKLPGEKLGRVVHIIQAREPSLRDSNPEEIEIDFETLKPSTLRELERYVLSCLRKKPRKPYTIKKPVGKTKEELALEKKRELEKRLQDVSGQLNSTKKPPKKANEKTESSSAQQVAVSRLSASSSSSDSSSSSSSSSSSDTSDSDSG

[14] = biological target: T1, Bromodomain-containing protein 3; test: Binding affinity to BRD3 BD2 (unknown origin) by isothermal titration calorimetric method
[15] = biological target: T2, Bromodomain-containing protein 2; test: Binding affinity to BRD2 BD2 (unknown origin) by isothermal titration calorimetric method
Blood [16] = test: Antiinflammatory activity in human whole blood assessed as reduction in LPS-induced IL-6 production preincubated for 30 mins followed by LPS challenge and measured after overnight incubation by mesoscale assay; assay type: functional, tissue-based
MV4-11 = test: Growth inhibition of human MV4-11 cells incubated for 72 hrs by Cell-titre glo assay; assay type: functional, cell-based; conditions: MV4-11, 72 h
[17] = Cmax in CD1 mouse at 10 mg/kg, ip measured up to 12 hrs by reverse-phase LC-MS/MS analysis; assay type: ADME, organism-based; design: dose 10 mg/kg, route intraperitoneal; conditions: in vivo
How it was run: (§1)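 Three male CD1 mice (30–33 g) given a single ip dose of 10 mg/kg, formulated at 2 mg/mL in 10% Kleptose in saline at pH 5 and dosed at 5 mL/kg. Serial tail-vein blood (ca. 20 µL) was taken up to 12 h, with a terminal cardiac sample at 24 h. Blood was diluted 1:1 with water, extracted by acetonitrile protein precipitation with internal standard, and quantified by reverse-phase LC-MS/MS (positive ion) against standards in control blood. Values are mean of n = 3.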

[18] = Tmax in CD1 mouse at 10 mg/kg, ip measured up to 12 hrs by reverse-phase LC-MS/MS analysis; assay type: ADME, organism-based; conditions: in vivo; how it was run: as §1
[19] = Elimination half life in CD1 mouse at 10 mg/kg, ip measured up to 7 hrs by reverse-phase LC-MS/MS analysis; assay type: ADME, organism-based; conditions: in vivo, read-out: beta t1/2 (converted); how it was run: as §1
[20] = Terminal half life in CD1 mouse at 10 mg/kg, ip measured after 7 to 24 hrs by reverse-phase LC-MS/MS analysis; assay type: ADME, organism-based; conditions: in vivo, read-out: beta t1/2 (converted); how it was run: as §1
[21] = AUCinfinity in CD1 mouse at 10 mg/kg, ip measured up to 12 hrs by reverse-phase LC-MS/MS analysis; assay type: ADME, organism-based; design: dose 10 mg/kg, time infinity, route intraperitoneal; conditions: in vivo; how it was run: as §1
[22] = Unbound fraction in CD1 mouse blood at 200 to 1000 ng/ml incubated for 4 hrs by LC-MS/MS-based rapid equilibrium dialysis method; assay type: ADME, tissue-based
PBMC [23] = test: Antiinflammatory activity in human PBMC assessed as reduction in LPS-induced IL-6 production incubated for 18 to 24 hrs by mesoscale assay; assay type: functional, cell-based
PBMC [24] = test: Antiinflammatory activity in human PBMC assessed as reduction in LPS-induced MCP1 production incubated for 18 to 24 hrs by mesoscale assay; assay type: functional, cell-based
Blood [25] = test: Antiinflammatory activity in human whole blood assessed as reduction in LPS-induced MCP1 production preincubated for 30 mins followed by LPS challenge and measured after overnight incubation by mesoscale assay; assay type: functional, tissue-based

Row | Compound | IC50 [1] | IC50 [5] | also measured
1 | Cc1noc(C)c1-c1cc2ncc3c(c2cc1CC(=O)O)n(C(C)c1ccccn1)c(=O)n3C (stereo unspecified) | > 50.1 µM | > 50.1 µM | –
2 | Cc1noc(C)c1-c1cc2ncc3c(c2cc1C(=O)O)n(C(C)c1ccccn1)c(=O)n3C (stereo unspecified) | > 50.1 µM | 12.6 µM | –
3 | Cc1noc(C)c1-c1cc2ncc3c(c2cc1OC[C@H]1CCNC1)n(C(C)c1ccccn1)c(=O)n3C (mixture of isomers) | 25.1 µM | 0.501 µM | –
4 | CNCCCOc1cc2c(cc1-c1c(C)noc1C)ncc1c2n(C(C)c2ccccn2)c(=O)n1C (stereo unspecified) | 25.1 µM | 1 µM | –
5 | Cc1noc(C)c1-c1cc2ncc3c(c2cc1O[C@H]1CCNC1)n(C(C)c1ccccn1)c(=O)n3C (mixture of isomers) | > 50.1 µM | 6.31 µM | –
6 | CC(=O)NCCCCn1c2c(c3ccccc31)C(=O)NCC2 | – | – | Kd [12]: 3.3 to 8.6 µM; Kd [13]: 3.3 to 8.6 µM; Kd [14]: > 300 µM; Kd [15]: > 300 µM
7 | COCc1nc2cnc3cc(-c4c(C)noc4C)c(OC[C@H]4CCNC4)cc3c2n1[C@H](C)c1ccccc1 [GSK778] | – | – | IC50 (Blood [16]): 0.251 µM; IC50 (MV4-11): 0.1 µM; IC50 [2]: 1 µM; IC50 [3]: 3.16 µM; IC50 [7]: 0.0794 µM; Cmax [17]: 2.4 µM; Tmax [18]: 15 to 30 min; half-life [19]: 54 min; half-life [20]: 492 min; AUC(0-inf) [21]: 3.34 µM·h; fraction unbound at 4 h [22]: 0.08
8 | Cc1noc(C)c1-c1cc2ncc3c(c2cc1OCCCN(C)C)n([C@H](C)c1ccccn1)c(=O)n3C | > 50.1 µM | 1 µM | –
9 | Cc1noc(C)c1-c1cc2ncc3c(c2cc1OCCN)n(C(C)c1ccccn1)c(=O)n3C (stereo unspecified) | 31.6 µM | 1.26 µM | –
10 | Cc1noc(C)c1-c1cc2ncc3c(c2cc1OCCN(C)C)n([C@H](C)c1ccccn1)c(=O)n3C | > 50.1 µM | 2 µM | –
11 | COc1cc2c(cc1-c1c(C)noc1C)ncc1[nH]c(=O)n([C@H](C)c3ccccn3)c12 | – | – | IC50 (PBMC [23]): 0.126 µM; IC50 (PBMC [24]): 0.0398 µM; IC50 (Blood [16]): 1 µM; IC50 (MV4-11): 0.1 µM; IC50 (Blood [25]): 0.2 µM; IC50 [2]: 0.0794 µM; IC50 [4]: 0.126 µM; IC50 [6]: 0.0316 µM; IC50 [8]: 1.58 µM
12 | COc1ccc2c(c1)C(c1ccc(Cl)cc1)=N[C@@H](NC(=O)OCc1ccccc1)c1nnc(C)n1-2 | – | – | IC50 (PBMC [23]): 0.316 µM; IC50 (PBMC [24]): 0.0501 µM; IC50 (Blood [16]): 1.58 µM; IC50 (MV4-11): 0.2 µM; IC50 (Blood [25]): 0.2 µM
13 | Cc1noc(C)c1-c1cc2ncc3c(c2cc1OC[C@@H]1CCNC1)n(C(C)c1ccccn1)c(=O)n3C (mixture of isomers) | 31.6 µM | 0.794 µM | –
14 | Cc1noc(C)c1-c1cc2ncc3c(c2cc1O[C@@H]1CCNC1)n([C@H](C)c1ccccn1)c(=O)n3C | 50.1 µM | 1.26 µM | –
15 | Cc1noc(C)c1-c1cc2ncc3c(c2cc1OCC1CCNCC1)n(C(C)c1ccccn1)c(=O)n3C (stereo unspecified) | 39.8 µM | 0.794 µM | –

Further lines, with some results ahead:

Row | IC50 [1] | IC50 [5] | Compound | also measured
16 | 0.0398 µM | 0.01 µM | COCc1nc2cnc3cc(-c4c(C)noc4C)c(OC)cc3c2n1[C@H](C)c1ccccc1 | IC50 [2]: 0.0158 µM; IC50 [3]: 0.0398 µM; IC50 [4]: 0.0251 µM; IC50 [6]: 0.01 µM; IC50 [7]: 0.0126 µM; IC50 [8]: 0.316 µM; Selectivity Index (Homo sapiens [9]): 3.2; Selectivity Index (Homo sapiens [10]): 1.6; Selectivity Index (Homo sapiens [11]): 13
17 | 10 µM | 0.251 µM | Cc1noc(C)c1-c1cc2ncc3c(c2cc1O[C@H]1C[C@@H](N)C1)n(C(C)c1ccccn1)c(=O)n3C (stereo partly specified) | –
18 | 3.16 µM | 0.794 µM | CC(=O)NCCCOc1cc2c(cc1-c1c(C)noc1C)ncc1c2n(C(C)c2ccccn2)c(=O)n1C (stereo unspecified) | –
19 | 0.501 µM | 0.0501 µM | COc1cc2c(cc1-c1c(C)noc1C)ncc1c2n([C@H](C)c2ccccn2)c(=O)n1C | –
20 | 12.6 µM | 2 µM | Cc1noc(C)c1-c1cc2ncc3c(c2cc1OCC(=O)O)n([C@H](C)c1ccccn1)c(=O)n3C | –
21 | 6.31 µM | 0.501 µM | Cc1noc(C)c1-c1cc2ncc3c(c2cc1OCCCO)n(C(C)c1ccccn1)c(=O)n3C (stereo unspecified) | –
22 | 3.16 µM | 0.0794 µM | Cc1noc(C)c1-c1cc2ncc3c(c2cc1O[C@H]1C[C@H](N)C1)n(C(C)c1ccccn1)c(=O)n3C (stereo partly specified) | –
23 | 15.8 µM | 0.631 µM | Cc1noc(C)c1-c1cc2ncc3c(c2cc1OCCCN)n(C(C)c1ccccn1)c(=O)n3C (stereo unspecified) | –

Source: ChEMBL document CHEMBL4622984, “Structure-Based Design of a Bromodomain and Extraterminal Domain (BET) Inhibitor Selective for the N-Terminal Bromodomains That Retains an Anti-inflammatory and Antiproliferative Phenotype” (J Med Chem, 2020)
